ChEMBL document CHEMBL2407036, “Flow Synthesis and Biological Studies of an Analgesic Adamantane Derivative That Inhibits P2X7-Evoked Glutamate Release” (ACS Med Chem Lett, 2013)
Active and inactive are the calls of the source.

Columns and labels:
Mus musculus [1] = assay: Analgesic activity in Swiss albino mouse assessed as inhibition of acetic acid-induced abdominal contraction at 10 to 60 mg/kg, po measured after 30 mins; assay type: functional, organism-based; settings: Abdominal cavity
Mus musculus [2] = assay: Analgesic activity in Swiss albino mouse assessed as inhibition of acetic acid-induced abdominal contraction at 20 to 60 mg/kg, po measured after 30 mins; assay type: functional, organism-based; settings: Abdominal cavity
Rattus norvegicus [3] = assay: Antinociceptive activity against carrageenan-induced hyperalgesia in rat assessed as paw pressure at 3 mg/kg, po measured after 15 mins (reference value: 32.8 +/- 2.9 g); assay type: functional
In short: (§1)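 Rats received intraplantar carrageenan before oral dosing. Paw-pressure withdrawal threshold (g) was measured before treatment and at 15, 30, 60 and 90 min after it. Carrageenan-injected rats given vehicle served as reference, with saline-injected rats as a further control.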

Rattus norvegicus [4] = assay: Antinociceptive activity against carrageenan-induced hyperalgesia in rat assessed as paw pressure at 10 mg/kg, po measured after 90 mins (reference value: 34.8 +/- 3.1 g); assay type: functional; in short: as §1
[5] = molecular target: T1, Prostaglandin G/H synthase 2 (Homo sapiens) (UniProt P35354); assay: Inhibition of COX-2 (unknown origin)
T1 sequence (whole entry): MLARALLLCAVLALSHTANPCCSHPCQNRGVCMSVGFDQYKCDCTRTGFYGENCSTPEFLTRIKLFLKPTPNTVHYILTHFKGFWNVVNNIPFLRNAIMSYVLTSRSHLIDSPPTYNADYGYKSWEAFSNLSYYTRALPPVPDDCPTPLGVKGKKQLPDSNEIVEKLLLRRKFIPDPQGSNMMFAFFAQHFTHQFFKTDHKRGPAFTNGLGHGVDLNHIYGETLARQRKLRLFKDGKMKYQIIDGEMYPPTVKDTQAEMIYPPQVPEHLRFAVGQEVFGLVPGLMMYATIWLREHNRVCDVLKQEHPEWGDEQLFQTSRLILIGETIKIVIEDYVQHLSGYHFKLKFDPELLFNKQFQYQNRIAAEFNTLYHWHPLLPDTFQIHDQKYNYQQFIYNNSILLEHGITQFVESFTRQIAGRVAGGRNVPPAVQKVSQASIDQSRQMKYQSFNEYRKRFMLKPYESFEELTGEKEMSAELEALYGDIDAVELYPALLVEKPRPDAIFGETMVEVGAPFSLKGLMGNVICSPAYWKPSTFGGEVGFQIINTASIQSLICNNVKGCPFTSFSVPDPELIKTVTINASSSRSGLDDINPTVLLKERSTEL

[6] = molecular target: T2, P2X purinoceptor 7 (Rattus norvegicus) (UniProt Q64663); settings: Brain, 50 uM
T2 sequence (whole entry): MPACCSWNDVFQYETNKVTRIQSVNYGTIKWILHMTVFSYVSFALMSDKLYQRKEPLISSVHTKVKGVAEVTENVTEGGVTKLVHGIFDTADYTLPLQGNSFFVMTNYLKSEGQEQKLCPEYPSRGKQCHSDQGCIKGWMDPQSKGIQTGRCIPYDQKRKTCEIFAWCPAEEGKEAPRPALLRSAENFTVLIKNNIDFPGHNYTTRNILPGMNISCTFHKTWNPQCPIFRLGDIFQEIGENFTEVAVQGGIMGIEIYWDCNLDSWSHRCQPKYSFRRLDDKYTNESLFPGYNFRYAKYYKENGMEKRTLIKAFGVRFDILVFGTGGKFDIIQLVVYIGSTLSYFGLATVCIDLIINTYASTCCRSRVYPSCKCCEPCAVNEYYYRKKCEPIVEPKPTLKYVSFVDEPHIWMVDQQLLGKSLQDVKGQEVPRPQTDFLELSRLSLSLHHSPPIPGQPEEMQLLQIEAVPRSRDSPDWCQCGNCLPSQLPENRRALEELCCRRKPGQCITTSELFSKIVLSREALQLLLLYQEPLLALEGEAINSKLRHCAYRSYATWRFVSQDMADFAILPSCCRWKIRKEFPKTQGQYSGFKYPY

Rattus norvegicus [7] = assay: Antinociceptive activity against carrageenan-induced hyperalgesia in rat assessed as paw pressure at 20 mg/kg, po measured after 15 mins (reference value: 32.8 +/- 2.9 g); assay type: functional; in short: as §1
Mus musculus [8] = assay: Analgesic activity in Swiss albino mouse assessed as inhibition of acetic acid-induced abdominal contraction at 3 mg/kg, po measured after 30 mins; assay type: functional, organism-based; set-up: dose 3 mg/kg; settings: Abdominal cavity
In short: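 Writhing was induced in Swiss albino mice with 0.6% acetic acid. Drugs were given p.o. 30 min before the test. Writhes were counted at 30 and 60 min and compared with vehicle-treated controls.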

P2X purinoceptor 7 = molecular target: T3, P2X purinoceptor 7 (Rattus norvegicus, UniProt Q64663); assay: Antagonist activity at P2X7 in Sprague-Dawley rat synaptosome assessed as inhibition of BzATP-induced [3H]D-aspartate efflux compound preincubated for 8 mins by liquid scintillation counting; set-up: species or system Brain
T3 sequence (Q64663 whole entry): T2 sequence (whole entry)
In short: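 Purified rat cerebrocortical synaptosomes loaded with [3H]D-aspartate and superfused. 100 μM BzATP added for 120 s. Compound added 8 min before BzATP. Ca2+-free conditions used medium with 0.5 mM EGTA, added 18 min before BzATP. Log concentration–response for inhibition of evoked efflux. Mean ± SEM of 3−12 independent experiments in triplicate.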

Mus musculus [9] = assay: Analgesic activity in Swiss albino mouse assessed as inhibition of acetic acid-induced abdominal contraction at 10 mg/kg, po measured after 30 mins in presence of SR-141716A; assay type: functional, organism-based; set-up: dose 10 mg/kg; settings: Abdominal cavity
Rattus norvegicus [10] = assay: Antinociceptive activity against carrageenan-induced paw edema in rat assessed as paw edema volume at 20 mg/kg, po measured after 30 mins (reference value: 2.71+/- 0.08 ml); assay type: functional
Rattus norvegicus [11] = assay: Antinociceptive activity against carrageenan-induced hyperalgesia in rat assessed as paw pressure at 10 mg/kg, po measured after 60 mins (reference value: 31.8 +/- 2.2 g); assay type: functional; in short: as §1
[12] = molecular target: Prostaglandin G/H synthase 1 (Homo sapiens) (UniProt P23219); assay: Inhibition of COX-1 (unknown origin)
Prostaglandin G/H synthase 1 (Homo sapiens), sequence (P23219 whole entry): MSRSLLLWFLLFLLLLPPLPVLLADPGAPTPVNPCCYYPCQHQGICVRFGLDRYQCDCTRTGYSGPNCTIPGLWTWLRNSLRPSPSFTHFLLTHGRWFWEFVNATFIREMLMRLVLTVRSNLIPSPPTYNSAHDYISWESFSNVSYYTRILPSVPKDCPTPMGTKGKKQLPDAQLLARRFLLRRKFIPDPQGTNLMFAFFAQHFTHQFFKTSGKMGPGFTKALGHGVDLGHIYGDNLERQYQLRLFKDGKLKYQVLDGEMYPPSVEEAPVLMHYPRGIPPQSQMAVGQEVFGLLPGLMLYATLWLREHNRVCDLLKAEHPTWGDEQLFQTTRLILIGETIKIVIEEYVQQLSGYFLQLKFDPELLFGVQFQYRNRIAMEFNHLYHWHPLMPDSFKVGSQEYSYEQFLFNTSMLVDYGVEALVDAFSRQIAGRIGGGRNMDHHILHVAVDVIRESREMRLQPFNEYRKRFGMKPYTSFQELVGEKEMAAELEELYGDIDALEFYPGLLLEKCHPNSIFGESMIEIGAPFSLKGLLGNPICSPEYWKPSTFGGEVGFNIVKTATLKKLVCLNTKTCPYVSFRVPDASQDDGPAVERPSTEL

Rattus norvegicus [13] = assay: Antinociceptive activity against carrageenan-induced paw edema in rat assessed as paw edema volume at 10 mg/kg, po measured after 30 mins (reference value: 2.71+/- 0.08 ml); assay type: functional
Rattus norvegicus [14] = assay: Antinociceptive activity against carrageenan-induced hyperalgesia in rat assessed as paw pressure at 10 mg/kg, po measured after 30 mins (reference value: 30.6 +/- 3.2 g); assay type: functional; in short: as §1
Mus musculus [15] = assay: Analgesic activity in Swiss albino mouse assessed as inhibition of acetic acid-induced abdominal contraction at 10 mg/kg, po measured after 30 mins in presence of naxolone; assay type: functional, organism-based; set-up: dose 10 mg/kg; settings: Abdominal cavity
Rattus norvegicus [16] = species: Rattus norvegicus; assay: Inhibition of K+ depolarization-induced [3H]D-aspartate efflux in Sprague-Dawley rat synaptosome preincubated at 50 uM for 8 mins by liquid scintillation counting; assay type: functional, tissue-based; settings: Brain
In short: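 Purified rat cerebrocortical synaptosomes were loaded with [3H]D-aspartate and superfused. Compound was added 8 min before K+ depolarization, which was applied as KCl for 120 s during superfusion. Evoked tritium efflux was measured. Data are mean ± SEM of 3–12 independent experiments in triplicate.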

Rattus norvegicus [17] = assay: Antinociceptive activity against carrageenan-induced hyperalgesia in rat assessed as paw pressure at 3 mg/kg, po measured after 90 mins (reference value: 34.8 +/- 3.1 g); assay type: functional; in short: as §1
Rattus norvegicus [18] = assay: Antinociceptive activity against carrageenan-induced hyperalgesia in rat assessed as paw pressure at 20 mg/kg, po measured after 30 mins (reference value: 30.6 +/- 3.2 g); assay type: functional; in short: as §1
Rattus norvegicus [19] = assay: Antinociceptive activity against carrageenan-induced hyperalgesia in rat assessed as paw pressure at 3 mg/kg, po measured after 60 mins (reference value: 31.8 +/- 2.2 g); assay type: functional; in short: as §1
Rattus norvegicus [20] = assay: Antinociceptive activity against carrageenan-induced hyperalgesia in rat assessed as paw pressure at 20 mg/kg, po measured after 90 mins (reference value: 34.8 +/- 3.1 g); assay type: functional; in short: as §1
Rattus norvegicus [21] = assay: Antinociceptive activity against carrageenan-induced paw edema in rat assessed as paw edema volume at 3 mg/kg, po measured after 30 mins (reference value: 2.71+/- 0.08 ml); assay type: functional
[22] = molecular target: T2, P2X purinoceptor 7 (Rattus norvegicus); settings: Brain, 50 uM; remark: listed apart in the source
Rattus norvegicus [23] = assay: Antinociceptive activity against carrageenan-induced hyperalgesia in rat assessed as paw pressure at 3 mg/kg, po measured after 30 mins (reference value: 30.6 +/- 3.2 g); assay type: functional; in short: as §1
Rattus norvegicus [24] = assay: Antinociceptive activity against carrageenan-induced hyperalgesia in rat assessed as paw pressure at 20 mg/kg, po measured after 60 mins (reference value: 31.8 +/- 2.2 g); assay type: functional; in short: as §1
Rattus norvegicus [25] = assay: Antinociceptive activity against carrageenan-induced hyperalgesia in rat assessed as paw pressure at 10 mg/kg, po measured after 15 mins (reference value: 32.8 +/- 2.9 g); assay type: functional; in short: as §1
[26] = molecular target: T2, P2X purinoceptor 7 (Rattus norvegicus); settings: Brain, 50 uM; remark: listed apart in the source

SMILES: N[C@H](c1ccccc1)[C@H](NC(=O)C1(NC(=O)c2ccccc2)C2CC3CC(C2)CC1C3)c1ccccc1 (stereo partly drawn)
- inhibition (Mus musculus [1]): Active

SMILES: C[C@@H](NC(=O)C1(NC(=O)c2ccccc2)C2CC3CC(C2)CC1C3)C(=O)O (stereo partly drawn)
- inhibition (Mus musculus [2]): inactive

SMILES: O=C(NC1(C(=O)NC2CC2)C2CC3CC(C2)CC1C3)c1ccccc1 (stereo not drawn)
- Activity (Rattus norvegicus [3]): 39.1 g
- Activity (Rattus norvegicus [4]): 38.2 g
- inhibition [5]: inactive
- inhibition [6]: inactive
- Activity (Rattus norvegicus [7]): 48.4 g
- inhibition (Mus musculus [8]): Active
- IC50 (P2X purinoceptor 7): 7.7 µM
- inhibition (Mus musculus [9]): Active
- Activity (Rattus norvegicus [10]): 2.1 mL
- Activity (Rattus norvegicus [11]): 43.4 g
- inhibition [12]: inactive
- Activity (Rattus norvegicus [13]): 2.06 mL
- Activity (Rattus norvegicus [14]): 52.7 g
- inhibition (Mus musculus [15]): Active
- inhibition (Rattus norvegicus [16]): inactive
- Activity (Rattus norvegicus [17]): 36.9 g
- Activity (Rattus norvegicus [18]): 53.9 g
- Activity (Rattus norvegicus [19]): 35.6 g
- Activity (Rattus norvegicus [20]): 33.6 g
- Activity (Rattus norvegicus [21]): 2.53 mL
- inhibition [22]: inactive
- Activity (Rattus norvegicus [23]): 40.8 g
- Activity (Rattus norvegicus [24]): 48.3 g
- Activity (Rattus norvegicus [25]): 44.2 g
- inhibition [26]: Active

SMILES: O=C(NC1(C(=O)NCCc2ccccc2)C2CC3CC(C2)CC1C3)c1ccccc1 (stereo not drawn)
- inhibition (Mus musculus [2]): inactive
